Measured values as given in paper PMC6221542 (Science Advances, 2018).
Entries after “also recorded” stand apart in the source; their conditions may differ. Where no end group is shown, it is not given here.

Legend:
[1] = system: methylated H3K9 and H3K27 peptides; assay: Peptide microarray, chromodomain binding profile; parameters: species or system human
Summary of the method: (§1)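 Array of 467 unmodified and modified peptides (desalted, mass-spectrometry checked) printed in triplicate spots on glass slides and probed with chromodomain proteins. Signal intensities converted to z scores per chromodomain using all its intensities: z = (x − mean)/SD. Hierarchical clustering grouped chromodomains into three categories and peptides into six clusters by binding preference.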

H3K9me3 = details: read-out: Kd H3K9me3; reported Kd of CBX chromodomains; cited from earlier work
SUV91 chromodomain = assay: Peptide microarray binding, SUV91; parameters: species or system human
Summary of the method: as §1

Substance	binding profile toward methylated H3K9 / H3K27 peptides (in words) [1]	Kd (H3K9me3)	binding to SUV91 chromodomain (in words) (SUV91 chromodomain)
CBX2: CBX2 chromodomain, GST fusion, cloned sequence 9-66 (EQVFAAECILSKRLRKGKLEYLVKWRGWSSKHNSWEPEENILDPRLLLAFQKKEHEKE; also: GST fusion, end not given here; UniProt Q14781 9-66, looked up, fragment)	binding to both methylated H3K9 and H3K27 was confirmed; also recorded: higher H3K27 signal intensity compared with those of H3K9	–	–
CBX4: CBX4 chromodomain, GST fusion, cloned sequence 8-65 (EHVFAVESIEKKRIRKGRVEYLVKWRGWSPKYNTWEPEENILDPRLLIAFQNRERQEQ; also: GST fusion, end not given here; UniProt O00257 8-65, looked up, fragment)	binding to both methylated H3K9 and H3K27 was confirmed	–	–
CBX6: CBX6 chromodomain, GST fusion, cloned sequence 8-65 (ERVFAAESIIKRRIRKGRIEYLVKWKGWAIKYSTWEPEENILDSRLIAAFEQKERERE; also: GST fusion, end not given here; UniProt O95503 8-65, looked up, fragment)	binding to both methylated H3K9 and H3K27 was confirmed; also recorded: showed signals with di- and trimethylated peptides at both sites	–	–
CBX8: CBX8 chromodomain, GST fusion, cloned sequence 8-61 (ERVFAAEALLKRRIRKGRMEYLVKWKGWSQKYSTWEPEENILDARLLAAFEERE; also: GST fusion, end not given here; UniProt Q9HC52 8-61, looked up, fragment)	binding to both methylated H3K9 and H3K27 was confirmed; also recorded: showed signals with di- and trimethylated peptides at both sites	–	–
WT CBX1: WT CBX1 chromodomain, GST fusion, cloned sequence 20-73	bound predominantly to all three methylated H3K9 peptides	5 µM	–
[Ahx]AATASCLIC[K_Me3]YAA [methylated SIRT1 sequence]	–	–	showed binding
